# The list is not random: actives were taken first. Their share in the collection is about 3.9%.
# Pf gamet viab: kills late stage P. falciparum gametocytes. inhibition, % at 10.9 µM. AID 743093. 150,000 compounds, 0.065% hits. P. falciparum stage V gametocytes, ATP luminescence, 24 h;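 active means inhibition above the mean plus 3 SD of compounds within the control limits, set per campaign, cut at about 38% in these data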;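 further: 0% = DMSO wells and 100% = medium only without gametocytes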
# STAT1 blocker: STAT1 signaling inhibition; NIH 3T3 STAT1-luciferase reporter, IFN-gamma, luminescence; inhibition, % at 5.5 µM; 200,000 compounds, 0.35% hits;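 active means inhibition above a set limit, the mean inhibition across all tested compounds plus 3 SD, cut at about 34% in these data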;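 further: 0% = IFN-gamma with DMSO and 100% = IFN-gamma with 300 µM nifuroxazide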
# NF-kB neuron act: compounds increasing NF-kB expression in human neuronal cells. fold change at 12.5 µM. 190,000 compounds, 1.6% hits. NF-kB reporter expression; active compounds read high; in the data active means fold change above about 3.3
# STAT3 activator: increases IL-6 driven STAT3 reporter signal | U3A cells, IL-6 STAT3-luciferase reporter, luminescence; 100% = signal with IL-6 EC80 alone | activation (% of control), % at 5.6 µM | 190,000 compounds, 0.91% hits | AID 871;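 active means activation above the screen-wide mean of compound activation plus 3 SD, cut at about 130% in these data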;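 further: 0% = background luminescence of wells with medium and substrate only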
#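 Material: STAT3-luciferase reporter U3A cells; Probe or stimulus: IL-6 (33 ng/mL); Incubation: compound pre-incubation 1 h before IL-6, then 6 h stimulation at 37 °C; Technique: luminescence from STAT3-driven luciferase reporter; Evaluation: % activation versus median of IL-6-stimulated wells; Controls: IL-6-only high control.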
# APP 5'UTR act: APP 5'UTR luciferase reporter activation. AID 1276. 190,000 compounds, 1% hits. SH-SY5Y APP 5'UTR luciferase reporter, luminescence; zero percent = DMSO vehicle wells. activation, % at 2 µM;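 active means activation above a set limit, based on mean plus 3 SD of controls, cut at about 140% in these data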
# STAT1 act: activators of IFN-gamma induced STAT1 signaling. NIH 3T3 STAT1-luciferase reporter, luminescence; 100% = IFN-gamma alone, no compound. activation (% of control), % at 5.5 µM. 200,000 compounds, 2.6% hits. AID 932;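 active means activation above the screen-wide mean activation plus 3 SD, cut at about 130% in these data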;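 further: raw ratio to IFN-gamma control signal so 100% means no change and 0% no light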
# An asterisk follows results filed as active; x = no result shown.
SMILES,Pf gamet viab,STAT1 blocker,NF-kB neuron act,STAT3 activator,APP 5'UTR act,STAT1 act
COc1ccc(CSc2nc3ccccc3[nH]2)cc1,x,-9,5.7*,74,150*,108
Cc1cc(OCCN2CCOCC2)ccc1Cl,-8,x,x,x,x,x
Cc1ccc(NC(=S)N2CCCC(CO)C2)c(C)c1 (stereo not given),4,-21,1.2,105,-10,116
COc1ccc(/C=N/NC(=O)c2ccoc2C)cc1OC,3,-36,1.6,95,26,132*
CCCCc1ccc(N=N/C(C(=O)Nc2ccc(NC(C)=O)cc2OC)=C(/C)O)cc1,6,x,x,x,x,x
Cc1nc(NC2=NCN(CC3CCCO3)CN2)nc2ccccc12 (stereo not given),x,7,x,101,-4,94
c1ccc(CCn2nnnc2CN2CCCc3ccccc32)cc1,16,-4,1.6,128,34,103
COC(=O)CCn1nnc(-c2cccs2)n1,-5,-2,1.2,104,0,102
CN(C)c1cccc(C(=O)N/N=C/c2ccccc2F)c1,21,69*,5*,28,139*,36
CCn1nc(C)cc1C(=O)N1CCc2c([nH]c3ccccc23)C1c1cc(F)ccc1F (stereo not given),-34,-44,2.1,150*,41,137*
CCn1cc(Cl)c(C(=O)Nc2cccc(C(F)(F)F)c2)n1,-16,-5,1.5,94,-3,103
Fc1ccc(-c2ccc(Nc3cccc(F)c3)nn2)cc1,-25,-50,1.7,91,56,144*
C(=N\Nc1nc2ccccc2[nH]1)/c1c[nH]c2ccccc12,x,-33,3.3,112,52,130*
CCOC(=O)C1=C(C)N(CCCC(=O)O)C(=O)NC1c1ccc(C(F)(F)F)cc1 (stereo not given),-23,x,x,x,x,x
CSc1ccc(Cl)c(C(=O)Nc2ccc(Cl)cn2)c1,x,6,1.2,82,-24,92
N#Cc1sc2nc(-c3ccccc3)cc(-c3ccco3)c2c1N,x,-8,1.2,91,-17,107
C[C@@H](C(=O)N[C@@H](Cc1c[nH]c2ccccc12)C(=O)O)n1nnc2ccccc2c1=O,0,x,x,x,x,x
O=C(Nc1cnc2sccn2c1=O)c1ccccc1Cl,x,-43,2.4,86,74,140*
COc1c(Cl)cnn(-c2cccc(C)c2)c1=O,-5,x,x,x,x,x
O=C(c1ccc(-c2ccc([N+](=O)[O-])cc2)o1)N1CCCCC1,10,-32,4.8*,110,180*,128
O=C(Nc1nc(-c2ccc(S(=O)(=O)N3CCOCC3)cc2)cs1)c1ccccc1,4,25,0.44,59,5,77
O=C(c1ccco1)[C@@H]1[C@@H]2C(=O)N(c3ccc(F)cc3)C(=O)[C@@H]2C2c3ccccc3C=CN21 (stereo not given in full),-18,-4,1.2,134*,-7,104
O=C(OCc1nc2ccccc2s1)c1ccco1,-3,-49,1.1,133,87,143*
COCCCn1c(=S)[nH]c2c(sc3ccccc32)c1=O,19,-6,1.7,91,-6,103
O=C(CCCl)N1CCN(c2nc(-c3ccccc3)cs2)CC1,0,x,x,x,x,x
SMILES,Pf gamet viab,STAT1 blocker,NF-kB neuron act,STAT3 activator,APP 5'UTR act,STAT1 act
Cc1cccc(NC(=O)c2cnc3sccn3c2=O)c1C,x,-40,2.5,97,49,136*
CCOCCCNC(=O)c1ccc2c(c1)OCO2,x,-2,1.7,106,14,102
c1ccc(-n2ncc3c(NCc4cccs4)ncnc32)cc1,5,-39,2.2,94,95,138*
O=[N+]([O-])c1ccccc1NC(=S)N/N=C/c1ccc(O)c(O)c1,-27,-56,x,44,150*,148*
CC1CCN(c2oc(-c3ccccc3Cl)nc2C#N)CC1,18,-24,3.7*,114,80,121
O=C(Nc1ccc(Br)c(Cl)c1)c1ccco1,x,-40,2.6,116,81,135*
COC(=O)/C(=C/c1c[nH]c2ccccc12)[N+](=O)[O-],x,16,1.3,134*,14,86
COc1ccc(-c2cc(C(=O)NCC(C)C)no2)cc1,x,-36,5*,94,26,133*
COc1ccc(CC(=O)OCC(=O)Nc2ccc(Br)cc2)cc1,3,-8,1.2,103,1,106
Clc1ccc(OCc2cc(-c3ccccc3)no2)cc1Cl,-2,-10,1.8,92,12,109
CC(C)(C)c1ccc(-c2conc2N)cc1,21,-32,5*,98,70,118
CCC(CO)Nc1ncnc2c1cnn2-c1ccc(OC)cc1 (stereo not given),x,-52,1.2,102,148*,147*
CN(C)/C=C/C(=O)c1ccccc1OCc1cnc(Cl)s1,-18,-7,1.8,105,24,104
Cc1ccc(-n2nc3ccc(NC(=O)C(C)C)cc3n2)cc1,17,-40,3.2,85,194*,135*
COC(=O)C(C)Nc1cccc(Br)c1 (stereo not given),12,x,x,x,x,x
Cc1nc2ccc(NC(=O)Cc3cccs3)cc2s1,x,-36,2.5,113,63,136*
CC(C)(C)c1ccc(C(=O)Nc2ccc(Cl)cc2)cc1,11,-33,1.6,94,126,130*
O=C1NC(=O)c2cc(Oc3ccc([N+](=O)[O-])cc3)ccc21,11,x,x,x,x,x
CCCNC(=O)c1cc(-c2ccc(Br)cc2)on1,x,-22,3.6*,99,10,120
Cc1c(C#N)c(NC(=O)CCl)n(Cc2ccccc2)c1C,-9,24,0.23,80,-10,77
CC(/C=N/NC(=O)c1cccs1)=C\c1ccccc1,-11,-38,8.5*,75,188*,134*
O=c1cc(-c2ccccc2)[nH]c2nc3ccccc3n12,x,6,4.8*,73,116,94
Nc1ccc(N(CCO)CCO)cc1,-14,-4,0.76,103,3,102
COc1cccc(/C=C/C(=O)c2cccc([N+](=O)[O-])c2)c1,-7,-4,1.2,89,-5,104
COC(=O)c1c(-c2c(Cl)cccc2Cl)noc1C(=O)NN,-6,x,x,x,x,x
O=C(CC(Nc1ccccc1Cl)C(=O)O)c1ccccc1 (stereo not given),x,-31,0.61,49,172*,127
CC(C)(C)n1ncc2c(=O)n(CC(=O)Nc3ccc(Cl)cc3)cnc21,x,4,1.1,111,-6,96
